Screening data from PubChem.
T cruzi growth-1 – T. cruzi intracellular proliferation inhibitors, primary screen, cell-based, beta-gal Tulahuen parasites, NIH3T3 host, luminescence | T. cruzi beta-gal in NIH3T3, GalScreen luminescence, 90 h | inhibition, % at 8.34 µM | actives 5.9% (n = 77,000) | AID 624255, 2012;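 active means mean inhibition above about 93%, with at least 55% of replicates each passing it, limit read from the data, passing the limit was not always enough; inconclusive means only one of those two conditions holds; inactive means neither condition holds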
IDH1 R132H inh – inhibitors of IDH1 R132H reductase, primary screen, biochemical, plate reader, single point; actives 0.18% (n = 70,000); inhibition, % at 10 µM; diaphorase/resazurin fluorescence, 60 min; Isocitrate dehydrogenase [NADP] cytoplasmic (Homo sapiens), O75874; in the data active means inhibition above about 34%; inconclusive means no clear call, values can overlap the other calls; inactive means below about 11%;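 further: 0% = DMSO and 100% = no enzyme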
Target sequence (O75874 whole entry R132H): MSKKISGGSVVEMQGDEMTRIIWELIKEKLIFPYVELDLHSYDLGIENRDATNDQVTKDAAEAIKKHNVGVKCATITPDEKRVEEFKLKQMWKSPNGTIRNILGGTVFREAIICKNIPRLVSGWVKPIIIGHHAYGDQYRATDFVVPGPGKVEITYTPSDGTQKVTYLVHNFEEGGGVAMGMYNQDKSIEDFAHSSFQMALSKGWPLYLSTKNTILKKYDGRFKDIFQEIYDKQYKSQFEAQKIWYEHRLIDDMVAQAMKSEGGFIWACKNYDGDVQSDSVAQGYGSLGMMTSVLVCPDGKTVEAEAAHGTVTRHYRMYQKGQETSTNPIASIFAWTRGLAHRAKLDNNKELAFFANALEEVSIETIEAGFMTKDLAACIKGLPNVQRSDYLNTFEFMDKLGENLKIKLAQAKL
KDM4C inh – inhibitors of GASC-1 (KDM4C) histone demethylase, primary screen, biochemical, single concentration HTS | Lysine-specific demethylase 4C (Homo sapiens), Q9H3R0 | GST-KDM4C 2-372, H3K9me3 peptide, LANCE TR-FRET | inhibition, % at 12.5 µM | actives 0.15% (n = 96,000) | AID 720574, 2013;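 active means mean replicate inhibition above about 25%, with at least 55% of replicates also reaching it, limit read from the data, passing the limit was not always enough; inconclusive means only one of those two conditions met; inactive means neither condition met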
Target sequence (Q9H3R0 2-372 limits assumed): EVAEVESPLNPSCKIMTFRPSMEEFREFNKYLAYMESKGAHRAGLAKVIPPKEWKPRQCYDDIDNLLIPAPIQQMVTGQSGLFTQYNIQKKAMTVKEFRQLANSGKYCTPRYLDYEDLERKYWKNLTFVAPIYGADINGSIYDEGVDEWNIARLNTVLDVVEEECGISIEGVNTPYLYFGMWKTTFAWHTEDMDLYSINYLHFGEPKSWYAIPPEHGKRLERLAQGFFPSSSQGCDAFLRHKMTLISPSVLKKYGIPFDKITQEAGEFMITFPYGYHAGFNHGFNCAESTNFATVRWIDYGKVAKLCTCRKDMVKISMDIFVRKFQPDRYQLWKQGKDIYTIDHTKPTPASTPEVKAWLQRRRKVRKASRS
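reagent = H3K9me3 peptide substrate, Fe(II), 2-oxoglutarate | system = GST-tagged GASC-1 (JMJD2C) catalytic fragment, aa 2-372 | amount = enzyme final amount 10 nM | read-out = Fall in 671/618 emission ratio as inhibition | medium = HEPES buffer, pH 7.5, plus ascorbate | schedule = 30 min reaction, 60 min detection, RT | measured by = LANCE TR-FRET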
T cruzi growth-2 – T. cruzi intracellular proliferation inhibitors, confirmation, cell-based, NIH3T3 host, beta-gal parasite, luminescence, cherry-pick | inhibition, % at 8.35 µM | T. cruzi beta-gal in NIH3T3, GalScreen luminescence, 90 h | AID 651739, 2012 | actives 72% (n = 5,600) | shares compounds with T cruzi growth-1;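 active means mean replicate inhibition above about 95% and at least 55% of replicates individually reaching it, limit read from the data; inconclusive means only one of the two criteria is met; inactive means neither criterion is met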
T cruzi growth-3 – inhibitors of intracellular T. cruzi replication, confirmation, NIH3T3 host cells, beta-gal parasites, cherry-pick, set 2 | T. cruzi beta-gal in NIH3T3, GalScreen luminescence, 90 h | actives 21% (n = 5,600) | AID 651740, 2012 | inhibition, % at 2.09 µM | shares compounds with T cruzi growth-1;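 active means mean inhibition above about 95%, with at least 55% of replicates also reaching it, limit read from the data; inconclusive means meets just one of the two conditions; inactive means meets neither condition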;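 further: plate controls were neutral control median for no effect and positive control median for full effect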
3T3 cytotox – cytotoxicity in mouse NIH/3T3 fibroblasts, confirmation, cytotoxicity control for T. cruzi proliferation inhibitor project, cell-based, cherry-pick, single point | shares compounds with T cruzi growth-1 | NIH/3T3 viability, CellTiter-Glo ATP luminescence, 90 h | cytotoxicity (signal decrease), % at 8.35 µM | actives 14% (n = 5,600) | AID 651742, 2012;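 active means mean signal decrease across replicates above about 35% based on untreated-well scatter, with enough replicates individually passing, limit read from the data; inconclusive means no rule stated though some were filed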;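 further: 0% = median of neutral control wells and 100% = median of positive control wells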
NIH3T3 tox 2 – NIH/3T3 fibroblast cytotoxicity, confirmation, cytotoxicity control, cell-based, cherry-pick, single point, set 2; actives 56% (n = 5,600); shares compounds with T cruzi growth-1; NIH/3T3 viability, CellTiter-Glo ATP luminescence, 90 h; inhibition, % at 24.9 µM;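 active means mean loss of cell viability signal at or above a set limit, and enough replicates individually reaching it; inconclusive means meets only the mean limit or only the replicate share; inactive means meets neither condition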;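 further: 0% = median of neutral control wells and 100% = median of positive control wells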
The depositor's hits bear a star; ? = inconclusive; . = no result given. Shown is part of a subset that was picked to be rich in hits.

SMILES | T cruzi growth-1 | IDH1 R132H inh | KDM4C inh | T cruzi growth-2 | T cruzi growth-3 | 3T3 cytotox | NIH3T3 tox 2
C[C@H](CO)N1C[C@H](C)[C@@H](CN(C)Cc2ccc(Oc3ccccc3)cc2)Oc2c(NC(=O)NC3CCCCC3)cccc2C1=O | ? | . | 0 | 108* | 89 | -14 | 106*
O=S(=O)(c1ccccc1)N1C[C@@H]2[C@H](c3ccccc31)[C@H](CO)N2Cc1ccc2c(c1)OCO2 | 111* | . | -5 | 105* | 61 | 24 | 13
O=C(C[C@@H]1CC[C@H](NC(=O)Nc2cc(F)ccc2F)[C@@H](CO)O1)Nc1ccc(-c2ccccc2)cc1 | -17 | 0 | -1 | . | . | . | .
CC(NS(=O)(=O)c1ccc(Br)cc1)C(=O)Nc1cccc(F)c1 (stereo unspecified) | . | 0 | . | . | . | . | .
COCC(=O)N1CC[C@@H]2[C@H]1c1cc(-c3ccccc3)ccc1N(C)[C@@H]2CO | 108* | . | 2 | 96* | 85 | -9 | -3
N#CC1c2ccc(Br)cc2C=CC1c1ccccc1 (stereo unspecified) | . | 0 | . | . | . | . | .
C[C@H](CO)N1C[C@H](C)[C@H](CN(C)S(=O)(=O)c2ccccc2)Oc2ncc(C#Cc3ccc(F)cc3)cc2C1=O | ? | -1 | -3 | 107* | 54 | 21 | 16
Cc1c(Br)ccc(NC(=O)Cn2cnc3sc4c(c3c2=O)CCCC4)c1C | . | 0 | . | . | . | . | .
CCc1nc(SCC(=O)Nc2ccc(C(C)=O)cc2)n[nH]1 | . | 0 | . | . | . | . | .
NNC(=O)Cc1csc(-c2cccc(-n3cccc3)c2)n1 | . | 0 | . | . | . | . | .
N#Cc1cccc(-c2ccc3c(c2)[C@@H]2[C@@H](CCN2Cc2cncnc2)[C@@H](CO)N3)c1 | 105* | . | 1 | 89 | 51 | -2 | 12
CCC(=O)N1C[C@@H]2[C@H](c3ccccc31)[C@H](CO)N2Cc1ccccc1OC | -5 | . | 0 | . | . | . | .
CC=Cc1ccc2n(c1=O)C[C@H]1[C@H](CO)[C@@H](C(=O)NCCC)[C@@H]2N1CC1CC1 (mixture of isomers) | 102* | . | 0 | 56 | 5 | -8 | 8
CO[C@H]1CN(C)C(=O)c2ccc(NS(=O)(=O)c3cccc(Cl)c3)cc2OC[C@H](C)NC[C@@H]1C | . | . | -1 | . | . | . | .
CC(C)NC(=O)N1CCCCN2[C@H](CO)[C@@H](c3ccc(C#CC4CC4)cc3)[C@H]2C1 | 87 | . | 0 | . | . | . | .
C/C=C/c1ccc([C@H]2[C@@H](C#N)N(c3ncc(CC)s3)[C@H]2CO)cc1 | 101* | . | -1 | 106* | 100* | 2 | 18
CCC(=O)N1CCCCN2[C@H](C1)[C@@H](c1ccc(-c3cccnc3)cc1)[C@@H]2CO | -26 | . | 0 | . | . | . | .
CCC(=O)N(C)C[C@H]1Oc2cc(C#CCN(C)C)ccc2S(=O)(=O)N([C@@H](C)CO)C[C@@H]1C | 102* | -4 | 5 | 104* | ? | 26 | 19
Cc1ccc2c(c1)c1c(n2CC(O)CO)C(=O)CCC1 (stereo unspecified) | . | 2 | . | . | . | . | .
OC[C@@H]1[C@@H](c2ccc(-c3cccc(F)c3)cc2)[C@H]2CN(Cc3cncnc3)CCCCN12 | 60 | . | 0 | . | . | . | .
CS(=O)(=O)N(CC(=O)Nc1ccc(Cl)c(C(F)(F)F)c1)c1cccc(Br)c1 | . | 0 | . | . | . | . | .
COc1cccc(S(=O)(=O)N(C)C[C@@H]2Oc3cc(C#CCC(C)C)ccc3S(=O)(=O)N([C@@H](C)CO)C[C@H]2C)c1 | 96* | -4 | 0 | 103* | 108* | 43* | 78*
C[C@@H]1CN([C@H](C)CO)C(=O)Cc2cc(NS(=O)(=O)c3ccccc3)ccc2O[C@@H]1CN(C)Cc1ccc(-c2ccccc2)cc1 | 67 | 2 | 6 | . | . | . | .
C[C@@H]1CN([C@@H](C)CO)C(=O)c2cccc(NC(=O)C3CCOCC3)c2O[C@@H]1CN(C)Cc1ccc(Oc2ccccc2)cc1 | 42 | -1 | -1 | . | . | . | .
COc1cc(O)c(C(=O)c2c(O)cc(C)cc2O)c(C(=O)O)c1 | . | 12 | . | . | . | . | .
SMILES | T cruzi growth-1 | IDH1 R132H inh | KDM4C inh | T cruzi growth-2 | T cruzi growth-3 | 3T3 cytotox | NIH3T3 tox 2
O=C(CN1C(=O)c2ccccc2C1=O)Nc1ccc(NC(=O)c2ccccc2F)cc1 | . | 0 | . | . | . | . | .
C[C@@H]1CN([C@H](C)CO)C(=O)Cc2cc(N(C)C)ccc2O[C@H]1CN(C)Cc1ccc(Cl)c(Cl)c1 | 58 | -2 | 0 | . | . | . | .
CC(C)CC#Cc1ccc2c(c1)O[C@H](CN(C)C(=O)c1cccc(F)c1)[C@H](C)CN([C@@H](C)CO)S2(=O)=O | 120* | 0 | 0 | 104* | 106* | 24 | 104*
CC(NS(=O)(=O)c1ccccc1)C(=O)Nc1cc(Cl)ccc1Oc1ccccc1 (stereo unspecified) | . | 0 | . | . | . | . | .
C[C@@H]1CCCCO[C@@H](CN(C)Cc2ccncc2)[C@@H](C)CN([C@H](C)CO)C(=O)c2cc(NC(=O)C3CCCCC3)ccc2O1 | 26 | 12 | 1 | . | . | . | .
C/C=C/c1cnc2c(c1)C(=O)N([C@H](C)CO)C[C@H](C)[C@@H](CN(C)Cc1ccccc1F)O2 | . | -1 | 1 | . | . | . | .
Cc1ccc(O)c(NC(=O)c2nc3ncccn3n2)c1 | . | -1 | . | . | . | . | .
COc1cccc(S(=O)(=O)N2CCCCN3[C@H](CO)[C@@H](c4ccc(-c5cncnc5)cc4)[C@H]3C2)c1 | 54 | . | -1 | . | . | . | .
CC1Cc2ccc(F)cc2CN1C(=O)c1ccc(COc2ccccc2Br)o1 (stereo unspecified) | . | 0 | . | . | . | . | .
COc1ccc(S(=O)(=O)N(C)C[C@@H]2Oc3c(NC(=O)Nc4cccc5ccccc45)cccc3C(=O)N([C@@H](C)CO)C[C@@H]2C)cc1 | 109* | 1 | 0 | 33 | -16 | -4 | 49*
C[C@@H]1CCCCO[C@@H](CN(C)Cc2ccccc2)[C@@H](C)CN([C@H](C)CO)C(=O)c2cc(N(C)C)ccc2O1 | 61 | . | -1 | . | . | . | .
O=C(/C=C/c1ccccc1)Nc1nnc(CSCc2ccccc2F)s1 | . | 0 | . | . | . | . | .
C/C=C/c1ccc([C@@H]2[C@@H](CO)N3CCCCN(C(=O)Nc4ccccc4F)C[C@@H]23)cc1 | 55 | . | 0 | . | . | . | .
COc1cccc(-c2ccc3c(c2)O[C@H](CN(C)C(=O)c2ccccc2F)[C@H](C)CN([C@H](C)CO)S3(=O)=O)c1 | 108* | 1 | -1 | 105* | 77 | 45* | 74*
C[C@H]1CN([C@@H](C)CO)C(=O)c2cc(NC(=O)C3CCCCC3)ccc2O[C@@H]1CN(C)Cc1ccc(-c2ccccc2)cc1 | 104* | . | 0 | 109* | 70 | 33 | 21
